Data published in ChEMBL document CHEMBL3244142, “Antifungal properties of 2-bromo-3-fluorosuccinic acid esters and related compounds” (1977).
Converted amounts (≈) assume the structure as drawn. Where a name gives a salt, the structure may show the parent alone. The source made the active and inactive calls. The calls are words filed in the database; no cut-off is given here.

Columns and labels:
[1] = system: Trichophyton mentagrophytes; assay: Antifungal activity against Trichophyton mentagrophytes ATCC 9129 at pH 7 after 5 days in presence of 10% beef serum; assay type: functional; settings: Trichophyton mentagrophytes, ATCC 9129, 120 h; read-out: MIC
Procedure, shortened: (§1)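 Agar-dilution MIC in Sabouraud dextrose agar at pH 5.6 or 7.0, with or without 10% beef serum. Plates were incubated at 28 °C for 5 days. MIC is the lowest concentration (µg/mL) giving 100% inhibition. Steps were 1 µg/mL up to 10, 2 µg/mL from 10–20, and 10 µg/mL from 20–100; 100 µg/mL was the top level, and no inhibition there is scored as >100.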

[2] = system: Aspergillus niger; assay: Antifungal activity against Aspergillus niger ATCC 1004 at pH 5.6 after 5 days in presence of 10% beef serum; assay type: functional; settings: Aspergillus niger, ATCC 1004, 120 h; read-out: MIC; procedure, shortened: as §1
[3] = system: Mucor mucedo; assay: Antifungal activity against Mucor mucedo ATCC 7941 at pH 5.6 after 20 h in presence of 10% beef serum; settings: ATCC 7941, 20 h
[4] = system: Candida albicans; assay: Antifungal activity against Candida albicans ATCC 10231 at pH 5.6 after 20 h in presence of 10% beef serum; settings: ATCC 10231, 20 h
[5] = system: Candida albicans; assay: Antifungal activity against Candida albicans ATCC 10231 at pH 7 after 20 h in presence of 10% beef serum; settings: ATCC 10231, 20 h
[6] = system: Candida albicans; assay: Antifungal activity against Candida albicans ATCC 10231 at pH 5.6 after 20 h in absence of 10% beef serum; settings: ATCC 10231, 20 h
[7] = system: Mucor mucedo; assay: Antifungal activity against Mucor mucedo ATCC 7941 at pH 5.6 after 20 h in absence of 10% beef serum; settings: ATCC 7941, 20 h
[8] = system: Mucor mucedo; assay: Antifungal activity against Mucor mucedo ATCC 7941 at pH 7 after 20 h in presence of 10% beef serum; settings: ATCC 7941, 20 h
[9] = system: Aspergillus niger; assay: Antifungal activity against Aspergillus niger ATCC 1004 at pH 7 after 5 days in absence of 10% beef serum; assay type: functional; settings: Aspergillus niger, ATCC 1004, 120 h; read-out: MIC; procedure, shortened: as §1
[10] = system: Aspergillus niger; assay: Antifungal activity against Aspergillus niger ATCC 1004 at pH 7 after 5 days in presence of 10% beef serum; assay type: functional; settings: Aspergillus niger, ATCC 1004, 120 h; read-out: MIC; procedure, shortened: as §1
[11] = system: Mucor mucedo; assay: Antifungal activity against Mucor mucedo ATCC 7941 at pH 7 after 20 h in absence of 10% beef serum; settings: ATCC 7941, 20 h
[12] = system: Aspergillus niger; assay: Antifungal activity against Aspergillus niger ATCC 1004 at pH 5.6 after 5 days in absence of 10% beef serum; assay type: functional; settings: Aspergillus niger, ATCC 1004, 120 h; read-out: MIC; procedure, shortened: as §1
[13] = system: Trichophyton mentagrophytes; assay: Antifungal activity against Trichophyton mentagrophytes ATCC 9129 at pH 5.6 after 5 days in absence of 10% beef serum; assay type: functional; settings: Trichophyton mentagrophytes, ATCC 9129, 120 h; read-out: MIC; procedure, shortened: as §1
[14] = system: Trichophyton mentagrophytes; assay: Antifungal activity against Trichophyton mentagrophytes ATCC 9129 at pH 5.6 after 5 days in presence of 10% beef serum; assay type: functional; settings: Trichophyton mentagrophytes, ATCC 9129, 120 h; read-out: MIC; procedure, shortened: as §1
[15] = system: Trichophyton mentagrophytes; assay: Antifungal activity against Trichophyton mentagrophytes ATCC 9129 at pH 7 after 5 days in absence of 10% beef serum; assay type: functional; settings: Trichophyton mentagrophytes, ATCC 9129, 120 h; read-out: MIC; procedure, shortened: as §1
[16] = system: Candida albicans; assay: Antifungal activity against Candida albicans ATCC 10231 at pH 7 after 20 h in absence of 10% beef serum; settings: ATCC 10231, 20 h
[17] = system: Aspergillus niger; assay: Antifungal activity against Aspergillus niger ATCC 1004 at <100 ug/ml at pH 5.6 after 5 days in absence of 10% beef serum; assay type: functional, organism-based; procedure, shortened: as §1
[18] = system: Aspergillus niger; assay: Antifungal activity against Aspergillus niger ATCC 1004 at <100 ug/ml at pH 7 after 5 days in absence of 10% beef serum; assay type: functional, organism-based; procedure, shortened: as §1
[19] = system: Candida albicans; assay: Antifungal activity against Candida albicans ATCC 10231 at <100 ug/ml at pH 7 after 20 h in presence of 10% beef serum
[20] = system: Mucor mucedo; assay: Antifungal activity against Mucor mucedo ATCC 7941 at <100 ug/ml at pH 7 after 20 h in presence of 10% beef serum
[21] = system: Trichophyton mentagrophytes; assay: Antifungal activity against Trichophyton mentagrophytes ATCC 9129 at <100 ug/ml at pH 7 after 5 days in presence of 10% beef serum; assay type: functional, organism-based; procedure, shortened: as §1
[22] = system: Candida albicans; assay: Antifungal activity against Candida albicans ATCC 10231 at <100 ug/ml at pH 7 after 20 h in absence of 10% beef serum
[23] = system: Aspergillus niger; assay: Antifungal activity against Aspergillus niger ATCC 1004 at <100 ug/ml at pH 5.6 after 5 days in presence of 10% beef serum; assay type: functional, organism-based; procedure, shortened: as §1
[24] = system: Mucor mucedo; assay: Antifungal activity against Mucor mucedo ATCC 7941 at <100 ug/ml at pH 5.6 after 20 h in presence of 10% beef serum
[25] = system: Aspergillus niger; assay: Antifungal activity against Aspergillus niger ATCC 1004 at <100 ug/ml at pH 7 after 5 days in presence of 10% beef serum; assay type: functional, organism-based; procedure, shortened: as §1
[26] = system: Trichophyton mentagrophytes; assay: Antifungal activity against Trichophyton mentagrophytes ATCC 9129 at <100 ug/ml at pH 5.6 after 5 days in presence of 10% beef serum; assay type: functional, organism-based; procedure, shortened: as §1
[27] = system: Candida albicans; assay: Antifungal activity against Candida albicans ATCC 10231 at <100 ug/ml at pH 5.6 after 20 h in presence of 10% beef serum
[28] = system: Mucor mucedo; assay: Antifungal activity against Mucor mucedo ATCC 7941 at <100 ug/ml at pH 5.6 after 20 h in absence of 10% beef serum
[29] = system: Mucor mucedo; assay: Antifungal activity against Mucor mucedo ATCC 7941 at <100 ug/ml at pH 7 after 20 h in absence of 10% beef serum
[30] = system: Candida albicans; assay: Antifungal activity against Candida albicans ATCC 10231 at <100 ug/ml at pH 5.6 after 20 h in absence of 10% beef serum

Structure (SMILES)	MIC [1]	MIC [2]	MIC [3]	MIC [4]	MIC [5]	MIC [6]	MIC [7]	MIC [8]	MIC [9]	MIC [10]	MIC [11]	MIC [12]	MIC [13]	MIC [14]	MIC [15]	MIC [16]	inhibition [17]	inhibition [18]	inhibition [23]	inhibition [25]	other results
COC(=O)/C=C(\Br)C(=O)OC	9 µg/mL	16 µg/mL	4 µg/mL	14 µg/mL	20 µg/mL	12 µg/mL (≈ 53.8 µM)	3 µg/mL (≈ 13.5 µM)	14 µg/mL	18 µg/mL (≈ 80.7 µM)	20 µg/mL	5 µg/mL (≈ 22.4 µM)	14 µg/mL (≈ 62.8 µM)	< 1 µg/mL	3 µg/mL	3 µg/mL (≈ 13.5 µM)	18 µg/mL (≈ 80.7 µM)					
CCOC(=O)[C@H](F)[C@@H](Br)C(=O)OCC (relative stereo)	5 µg/mL	20 µg/mL	6 µg/mL	5 µg/mL	14 µg/mL	4 µg/mL (≈ 14.8 µM)	2 µg/mL (≈ 7.38 µM)	9 µg/mL	20 µg/mL (≈ 73.8 µM)	30 µg/mL	4 µg/mL (≈ 14.8 µM)	18 µg/mL (≈ 66.4 µM)	< 1 µg/mL	2 µg/mL	2 µg/mL (≈ 7.38 µM)	7 µg/mL (≈ 25.8 µM)					
CCCCCOC(=O)[C@H](F)[C@@H](Br)C(=O)OCCCCC (relative stereo)													12 µg/mL (≈ 33.8 µM)		40 µg/mL (≈ 113 µM)		inactive	inactive	inactive	inactive	inhibition [19]: inactive; inhibition [20]: inactive; inhibition [21]: inactive; inhibition [22]: inactive; inhibition [24]: inactive; inhibition [26]: inactive; inhibition [27]: inactive; inhibition [28]: inactive; inhibition [29]: inactive; inhibition [30]: inactive
COC(=O)/C=C(/Br)C(=O)OC	14 µg/mL		40 µg/mL	80 µg/mL	90 µg/mL	90 µg/mL (≈ 404 µM)	10 µg/mL (≈ 44.8 µM)	40 µg/mL			40 µg/mL (≈ 179 µM)		4 µg/mL (≈ 17.9 µM)	5 µg/mL	7 µg/mL (≈ 31.4 µM)	90 µg/mL (≈ 404 µM)	inactive	inactive	inactive	inactive	
CCCOC(=O)[C@@H](F)[C@@H](Br)C(=O)OCCC (relative stereo)	14 µg/mL	18 µg/mL	14 µg/mL	5 µg/mL	14 µg/mL	3 µg/mL (≈ 10 µM)	< 1 µg/mL	14 µg/mL	40 µg/mL (≈ 134 µM)	60 µg/mL	3 µg/mL (≈ 10 µM)	18 µg/mL (≈ 60.2 µM)	< 1 µg/mL	5 µg/mL	2 µg/mL (≈ 6.69 µM)	4 µg/mL (≈ 13.4 µM)					
C[C@@H]1[C@H](O)[C@@H](C)/C=C/C=C/C=C/C=C/C=C/C=C/C=C/[C@H](O[C@@H]2O[C@H](C)[C@@H](O)[C@H](N)[C@@H]2O)C[C@@H]2O[C@](O)(C[C@@H](O)C[C@@H](O)[C@H](O)CC[C@@H](O)C[C@@H](O)CC(=O)O[C@H]1C)C[C@H](O)[C@H]2C(=O)O [AMPHOTERICIN B]	< 1 µg/mL	< 1 µg/mL	< 1 µg/mL	< 1 µg/mL	< 1 µg/mL	< 1 µg/mL	< 1 µg/mL	< 1 µg/mL	< 1 µg/mL	< 1 µg/mL	< 1 µg/mL	< 1 µg/mL	< 1 µg/mL	< 1 µg/mL	< 1 µg/mL	< 1 µg/mL					
CCCCCOC(=O)[C@@H](F)[C@@H](Br)C(=O)OCCCCC (relative stereo)													3 µg/mL (≈ 8.44 µM)		14 µg/mL (≈ 39.4 µM)		inactive	inactive	inactive	inactive	inhibition [19]: inactive; inhibition [20]: inactive; inhibition [21]: inactive; inhibition [22]: inactive; inhibition [24]: inactive; inhibition [26]: inactive; inhibition [27]: inactive; inhibition [28]: inactive; inhibition [29]: inactive; inhibition [30]: inactive
CCCCCOC(=O)/C=C/C(=O)OCCCCC													16 µg/mL (≈ 62.4 µM)		50 µg/mL (≈ 195 µM)		inactive	inactive	inactive	inactive	inhibition [19]: inactive; inhibition [20]: inactive; inhibition [21]: inactive; inhibition [22]: inactive; inhibition [24]: inactive; inhibition [26]: inactive; inhibition [27]: inactive; inhibition [28]: inactive; inhibition [29]: inactive; inhibition [30]: inactive
COC(=O)/C=C(\F)C(=O)OC	40 µg/mL	50 µg/mL	2 µg/mL	6 µg/mL	40 µg/mL	4 µg/mL (≈ 24.7 µM)	< 1 µg/mL	6 µg/mL	60 µg/mL (≈ 370 µM)		4 µg/mL (≈ 24.7 µM)	20 µg/mL (≈ 123 µM)	< 1 µg/mL	4 µg/mL	8 µg/mL (≈ 49.3 µM)	20 µg/mL (≈ 123 µM)				inactive	
CCOC(=O)[C@@H](F)[C@@H](Br)C(=O)OCC (relative stereo)	6 µg/mL	12 µg/mL	5 µg/mL	6 µg/mL	16 µg/mL	4 µg/mL (≈ 14.8 µM)	4 µg/mL (≈ 14.8 µM)	7 µg/mL	30 µg/mL (≈ 111 µM)	40 µg/mL	6 µg/mL (≈ 22.1 µM)	12 µg/mL (≈ 44.3 µM)	2 µg/mL (≈ 7.38 µM)	5 µg/mL	3 µg/mL (≈ 11.1 µM)	12 µg/mL (≈ 44.3 µM)					
CCOC(=O)/C=C/C(=O)OCC	50 µg/mL		50 µg/mL	70 µg/mL		60 µg/mL (≈ 348 µM)	40 µg/mL (≈ 232 µM)	50 µg/mL			50 µg/mL (≈ 290 µM)		7 µg/mL (≈ 40.7 µM)	20 µg/mL	18 µg/mL (≈ 105 µM)	90 µg/mL (≈ 523 µM)	inactive	inactive	inactive	inactive	inhibition [19]: inactive
COC(=O)/C=C/C(=O)OC [DIMETHYL FUMARATE]	30 µg/mL		30 µg/mL	60 µg/mL	90 µg/mL	60 µg/mL	18 µg/mL	50 µg/mL			40 µg/mL		8 µg/mL	16 µg/mL	20 µg/mL	90 µg/mL	inactive	inactive	inactive	inactive	
